Data set [1] can be described thus: Cmax in CD1 mouse at 5 mg/kg, po measured after 0.03 to 24 hrs by UHPLC-TOF method. It is filed as ADME, organism-based. Conditions: in vivo. Details: route oral, time upper 24 hrs, time lower 0.03 hrs, dose 5 mg/kg.
The nature of data set [2]: Half life in human liver microsomes preincubated followed by NADPH addition and measured up to 45 mins by LC-MS/MS analysis. In kind it is ADME, Microsome.
Data set [3] can be described thus: Protein binding in dog plasma assessed as unbound fraction at 5 uM by LC-MS/MS analysis based equilibrium dialysis method. In kind it is ADME, cell-free, Canis lupus familiaris.
The nature of data set [4]: Clearance in Sprague-Dawley rat at 1 mg/kg, iv administered […] measured after 0.02 to 24 hrs by tandem liquid chromatography/mass spectrometry. It is filed as ADME, organism-based. Conditions: in vivo, time 0.02-24 hrs.
Data set [5] can be described thus: Half life in Sprague-Dawley rat liver microsomes preincubated followed by NADPH addition and measured up to 45 mins by LC-MS/MS analysis. In kind it is ADME, Microsome. Background: Liver microsomes are a subcellular fraction often used to study metabolism.
Data set [6] is described as follows: Drug metabolism in human liver microsomes assessed as metabolite M1 formation at 10 uM incubated for 60 mins by HPLC method. In kind it is ADME, Microsome. Conditions: 1 h. The procedure, abridged:
(§1)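 Compound at 10 μM was incubated with rat or human liver microsomes. Sites of metabolism were proposed from mass spectral fragmentation patterns.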

A short description of data set [7]: Volume of distribution at steady state in Sprague-Dawley rat at 1 mg/kg, iv administered […] measured after 0.02 to 24 hrs by tandem liquid chromatography/mass spectrometry. It is filed as ADME, organism-based. Particulars: in vivo, time 0.02-24 hrs, read-out: Vdss. The procedure, abridged:
(§2)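 Male Sprague–Dawley rats (200–250 g), 3 per route. IV bolus at 1 mg/kg, 1 mg/mL in 40:60 dimethylacetamide/saline; oral gavage at 5 or 10 mg/kg, 5 mg/mL in 1% methyl cellulose, 0.1% Tween 80 in water. Serial blood at 0.02–24 h (ten points) into heparin, spun at 4 °C, plasma frozen; acetonitrile protein precipitation, ESI LC-MS/MS with matrix curve and internal standards.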

The nature of data set [8]: Volume of distribution at steady state in CD1 mouse at 1 mg/kg, iv measured after 0.083 to 24 hrs by UHPLC-TOF method. It is filed as ADME, organism-based. Particulars: in vivo, time 0.083-24 hrs, read-out: Vdss. The procedure, abridged:
(§3)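 Male CD-1 mice, acclimatized and individually housed, dosed IV and PO as amorphous-solid suspension. Terminal cardiac-puncture blood into heparinized tubes on wet ice, centrifuged at 4 °C within 15 min; plasma snap-frozen at −20 °C. IV arm sampled 2 min–24 h, oral arm 5 min–24 h. Plasma analysed by UHPLC-quadrupole-TOF MS.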

The nature of data set [9]: Oral bioavailability in Sprague-Dawley rat at 10 mg/kg administered via gavage measured after 0.02 to 24 hrs by tandem liquid chromatography/mass spectrometry. In kind it is ADME, organism-based. Particulars: in vivo, time 0.02-24 hrs. The gist of the method: as §2
In data set [10] the test system is Human orthopneumovirus. Put plainly: Antiviral activity against Respiratory syncytial virus A2 infected in African green monkey Vero cells by Plaque reduction assay. In kind it is functional, organism-based.
The nature of data set [11]: Intrinsic clearance in human liver microsomes preincubated followed by NADPH addition and measured up to 45 mins by LC-MS/MS analysis. It is filed as ADME, Microsome.
A short description of data set [12]: Oral bioavailability in CD1 mouse at 5 mg/kg measured after 0.03 to 24 hrs by UHPLC-TOF method. It is filed as ADME, organism-based. Conditions: in vivo, time 0.03-24 hrs. The procedure, abridged: as §3
Data set [13] in a line: Drug metabolism in rat liver microsomes assessed as metabolite M1 formation at 10 uM incubated for 60 mins by HPLC method. It is filed as ADME, Microsome. Conditions: 1 h. The procedure, abridged: as §1
The nature of data set [14]: Apparent permeability of compound in wild type MDCK at 10 uM incubated for 1 hr by LC-MS/MS assay. In kind it is ADME, Canis lupus familiaris. Particulars: dog.
Data set [15] is described as follows: Thermodynamic solubility in PBS at 1 to 100 uM at pH 7.4 by HPLC-UV method. In kind it is physicochemical. Particulars: dose 1-100 µM, read-out: Therm_solubility.
Data set [16] is described as follows: Protein binding in rat plasma assessed as unbound fraction at 5 uM by LC-MS/MS analysis based equilibrium dialysis method. It is filed as ADME, cell-free. On the technique in general: In equilibrium dialysis free small molecules cross a membrane that holds back macromolecules.
Data set [17] in a line: Protein binding in human plasma assessed as unbound fraction at 5 uM by LC-MS/MS analysis based equilibrium dialysis method. In kind it is ADME, cell-free.
Data set [18] in a line: Intrinsic clearance in Beagle dog liver microsomes preincubated followed by NADPH addition and measured up to 45 mins by LC-MS/MS analysis. It is filed as ADME, Canis lupus familiaris, Microsome.
The nature of data set [19]: Cytotoxicity against African green monkey Vero cells by MTT assay. It is filed as cell-based. Conditions: chlorocebus sabaeus. The gist of the method: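 Viability was assessed by MTT after culture with compound at 0.01 nM to 100 μM, run in parallel with plaque reduction assays. Values are the average of at least two testing occasions.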
Background: Formazan colour is commonly taken as a measure of viable cells.

A short description of data set [20]: Half life in Beagle dog liver microsomes preincubated followed by NADPH addition and measured up to 45 mins by LC-MS/MS analysis.
Data set [21] in a line: Intrinsic clearance in Sprague-Dawley rat liver microsomes preincubated followed by NADPH addition and measured up to 45 mins by LC-MS/MS analysis. In kind it is ADME, Microsome.
Data set [22] can be described thus: Clearance in CD1 mouse at 1 mg/kg, iv measured after 0.083 to 24 hrs by UHPLC-TOF method. In kind it is ADME, organism-based. Particulars: in vivo, time 0.083-24 hrs.
Data set [23] in a line: Kinetic solubility of compound in PBS at 200 uM at pH 7.4 by LC-MS/LC-UV analysis. In kind it is physicochemical. Particulars: read-out: Kinetic_solubility. The procedure, abridged:
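Compound added from DMSO into PBS pH 7.4; precipitation measured across a range of concentrations.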

A short description of data set [24]: Cmax in Sprague-Dawley rat at 5 mg/kg, po administered via gavage measured after 0.02 to 24 hrs by tandem liquid chromatography/mass spectrometry. Conditions: in vivo. In kind it is ADME, organism-based. Details: route oral, dose 5 mg/kg, time upper 24 hrs, time lower 0.02 hrs. The gist of the method:
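Male Sprague–Dawley rats weighing 200–250 g, 3 per route, were used. The i.v. bolus was 1 mg/kg at 1 mg/mL in 40:60 dimethylacetamide/saline. Oral gavage doses were 5 or 10 mg/kg at 5 mg/mL in 1% methyl cellulose with 0.1% Tween 80. Heparinized blood was taken at 0.02–24 h (ten time points). Plasma was analyzed by LC-MS/MS after acetonitrile precipitation.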

The nature of data set [25]: Intrinsic clearance in rat hepatocytes assessed per million cells at 3 uM measured up to 60 mins by LC-MS/MS analysis. It is filed as ADME, cell-based, Hepatocyte. Conditions: read-out: CLH.
Data set [26] can be described thus: Apparent permeability across apical to basolateral side in MDCK-MDR1 cells at 10 uM measured at 60 mins by LC-MS/MS analysis. In kind it is ADME, cell-based, Canis lupus familiaris. Conditions: dog, mdck-mdr1, 1 h, 10 µM.
The nature of data set [27]: Efflux ratio of apparent permeability in MDCK-MDR1 cells at 10 uM measured at 60 mins by LC-MS/MS analysis. It is filed as ADME, cell-based, Canis lupus familiaris. Particulars: dog, mdck-mdr1, 1 h, 10 µM.

Values after ≈ are worked out from the molar mass of the structure shown. Bounds are passed on as bounds.

A word on the Cmax: it is the maximum level reached in the sampled fluid or tissue. One may read the half-life as the time needed for the level to fall by half in the phase considered. The fraction unbound is free concentration divided by total concentration. In general, bioavailability refers to the share of a dose that reaches the circulation, judged against a reference dose that is usually intravenous. One may read the EC50 as the concentration at which the effect is half-maximal. As a reminder, the Papp is the rate of passage across a membrane or cell layer, normalised by area and donor concentration. By CC50 is commonly meant the concentration that lowers cell viability or growth by half. Take `CC(C)CCn1c(CN2C(=O)C3(CC3)c3ccccc32)nc2cc(CN)ccc21`: the Cmax in [1] and in data set [24] was 6 ng/mL in each case. In addition, the half-life in data set [2] is 5 min; in data set [5], > 95 min; in [20] it was > 100 min. Further, the fraction unbound at 5 µM in data set [3] was 0.1; in [16], 0.1; in data set [17] it was 0.07. The clearance in data set [4] and in data set [22] was 98 mL/min/kg each time. Moreover, the Drug metabolism result in data set [6] and in data set [13] was “Metabolite_Detected” in each case. In addition, the Vd in [7] and in data set [8] was 34 L/kg in each case. Besides, the bioavailability in data set [9] and in data set [12] was 4% throughout. Further, the midpoint of the response in data set [10], the EC50, lay at 31 nM. The “intrinsic clearance (CLint)” value in data set [11] worked out at 592 µL/min. Also, the Papp at 1 h, 10 µM in data set [14] is 12 ×10⁻⁶ cm/s. In addition, the solubility thermodynamic in data set [15] came out at 155 µM (≈ 60.2 µg/mL). For the same compound, the intrinsic clearance in data set [18] was < 28 µL/min. In data set [19], the CC50 turned out to be 15300 nM. The Microsomal intrinsic clearance in data set [21] was < 19 µL/min. In addition, the solubility kinetic at 200 µM in data set [23] amounted to 155 µM (≈ 60.2 µg/mL).
Turning to `CC(C)CCn1c(CN2C(=O)C3(CC3)c3ccc(F)cc32)nc2cc(CN)ccc21`, in [25], the hepatocyte CLint at 3 µM turned out to be 43.1 µL/min/1e6 cells. In addition, the unbound share (fraction unbound) at 5 µM in [3] stood at 0.151; in data set [16], 0.333; in data set [17], 0.184. The clearance in [4] worked out at 174 mL/min/kg. Besides, the Vd in data set [7] came out at 54.3 L/kg. The compound further displayed a bioavailability in data set [9] of 25%. In data set [10], this compound had an EC50 of 0.8 nM. In addition, the “intrinsic clearance (CLint)” value in data set [11] is 50.7 µL/min. Further, the solubility thermodynamic in [15] is 176 µM (≈ 71.7 µg/mL). In data set [18], this compound gave an intrinsic clearance of 6.23 µL/min. Half-maximal cytotoxicity in data set [19] (CC50) was put at 3000 nM. Moreover, the Microsomal intrinsic clearance in data set [21] was 45 µL/min. In data set [26], the Papp is listed as 0.75 10^-6 cm/s. Further, the Ratio in data set [27] came out at 88. Also, the Cmax in [24] was determined as 44.2 ng/mL.

For the origin of these results see ChEMBL document CHEMBL4825662 (J Med Chem, 2021).
